Active and inactive are the calls of the source. The calls are words filed in the database; no cut-off is given here.
Experiments:
[1] = target: T1, Metabotropic glutamate receptor 1 (Rattus norvegicus, UniProt P23385); experiment: (§1) Antagonist activity at rat mGluR1 by FLIPR assay; type: functional
[2] = target: Metabotropic glutamate receptor 5 (Rattus norvegicus) (UniProt P31424); experiment: Displacement of [3H]MPEP from rat mGluR5 upto 10 uM
Outline: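 Membranes were washed four times in 50 mM Tris-HCl pH 8.0 and resuspended in 50 mM Tris-HCl pH 7.5. 125–250 µg protein was incubated with 5 nM [3H]MPEP and test agent (up to 10 µM), up to 5% DMSO, 60 min at RT. Nonspecific binding: 10 µM MPEP. Filtered on glass fibre filters, rinsed with ice-cold buffer, then scintillation counted.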

[3] = target: T2, Metabotropic glutamate receptor 5 (Rattus norvegicus, UniProt P31424); experiment: Displacement of [3H]MPEP from rat mGluR5
[4] = target: T1, Metabotropic glutamate receptor 1; experiment: Antagonist activity at rat mGluR1 expressed in cerebellar granule cells assessed as accumulation of [3H]inositol phosphate; type: functional, cell-based
[5] = target: T3, Metabotropic glutamate receptor 5 (Homo sapiens, UniProt P41594); experiment: Antagonist activity at human mGluR5 expressed in CHO cells assessed as L-glutamate induced potentiation of intracellular calcium level by FLIPR assay; type: functional, cell-based
Outline: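 Human mGluR5 FLIPR calcium assay. Cells were loaded with Ca-sensitive dye for 2 h at RT in HEPES-buffered saline, pH 7.3. The dye kit contained glutamic-pyruvate transferase, Na-pyruvate and pyridoxal phosphate to avoid glutamate build-up. Compounds were preincubated 5 min before L-glutamate, and the intracellular calcium rise was read as RFU.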
Target sequence in this assay (P41594 whole entry): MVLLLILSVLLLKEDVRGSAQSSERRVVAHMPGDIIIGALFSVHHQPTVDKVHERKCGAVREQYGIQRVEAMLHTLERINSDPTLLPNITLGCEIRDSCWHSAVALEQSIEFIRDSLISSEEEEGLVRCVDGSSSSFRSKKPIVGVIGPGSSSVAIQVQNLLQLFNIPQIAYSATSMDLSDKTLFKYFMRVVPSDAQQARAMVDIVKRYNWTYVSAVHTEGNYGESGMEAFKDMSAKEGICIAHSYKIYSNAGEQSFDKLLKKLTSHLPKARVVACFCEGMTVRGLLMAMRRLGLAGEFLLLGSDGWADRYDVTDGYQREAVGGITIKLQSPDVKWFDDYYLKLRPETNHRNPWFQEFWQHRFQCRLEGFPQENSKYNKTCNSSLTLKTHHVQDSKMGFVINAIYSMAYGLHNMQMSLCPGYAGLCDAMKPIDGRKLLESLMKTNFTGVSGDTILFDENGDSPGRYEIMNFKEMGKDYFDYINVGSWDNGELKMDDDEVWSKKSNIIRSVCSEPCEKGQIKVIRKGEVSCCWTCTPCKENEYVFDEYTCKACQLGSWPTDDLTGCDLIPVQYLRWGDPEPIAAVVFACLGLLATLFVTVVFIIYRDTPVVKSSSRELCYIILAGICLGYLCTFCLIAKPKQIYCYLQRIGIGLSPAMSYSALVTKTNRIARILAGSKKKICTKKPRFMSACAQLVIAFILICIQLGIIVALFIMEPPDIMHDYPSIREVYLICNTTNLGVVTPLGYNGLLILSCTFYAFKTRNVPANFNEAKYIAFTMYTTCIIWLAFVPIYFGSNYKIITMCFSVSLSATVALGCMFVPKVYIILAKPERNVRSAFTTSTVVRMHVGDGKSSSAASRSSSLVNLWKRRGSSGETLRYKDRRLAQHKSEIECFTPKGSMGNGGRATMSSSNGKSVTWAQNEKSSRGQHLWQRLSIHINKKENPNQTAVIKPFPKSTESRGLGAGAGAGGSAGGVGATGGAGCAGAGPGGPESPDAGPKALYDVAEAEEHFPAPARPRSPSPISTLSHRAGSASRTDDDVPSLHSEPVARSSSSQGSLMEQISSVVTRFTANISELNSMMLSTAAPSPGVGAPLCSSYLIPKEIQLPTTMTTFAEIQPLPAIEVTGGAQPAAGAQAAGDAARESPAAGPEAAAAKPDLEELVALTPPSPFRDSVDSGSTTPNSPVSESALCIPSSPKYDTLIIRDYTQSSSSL

[6] = target: Metabotropic glutamate receptor 5 (Rattus norvegicus) (UniProt P31424); experiment: Positive modulation of rat mGluR5 assessed as fold left shift of L-quisqualate EC50 by calcium FLIPR assay
[7] = target: T2, Metabotropic glutamate receptor 5; experiment: Antagonist activity at mGluR5 in Sprague-Dawley rat astrocyte assessed as L-quisqualate induced potentiation of intracellular calcium level by FLIPR assay; type: functional, cell-based
[8] = target: T3, Metabotropic glutamate receptor 5; experiment: Positive modulation of human mGluR5 assessed as fold left shift of L-glutamate EC50 by calcium FLIPR assay
[9] = target: Metabotropic glutamate receptor 1 (Rattus norvegicus) (UniProt P23385); experiment: as §1; type: functional
Chain of Metabotropic glutamate receptor 1 (Rattus norvegicus) (P23385 19-1199 limits assumed): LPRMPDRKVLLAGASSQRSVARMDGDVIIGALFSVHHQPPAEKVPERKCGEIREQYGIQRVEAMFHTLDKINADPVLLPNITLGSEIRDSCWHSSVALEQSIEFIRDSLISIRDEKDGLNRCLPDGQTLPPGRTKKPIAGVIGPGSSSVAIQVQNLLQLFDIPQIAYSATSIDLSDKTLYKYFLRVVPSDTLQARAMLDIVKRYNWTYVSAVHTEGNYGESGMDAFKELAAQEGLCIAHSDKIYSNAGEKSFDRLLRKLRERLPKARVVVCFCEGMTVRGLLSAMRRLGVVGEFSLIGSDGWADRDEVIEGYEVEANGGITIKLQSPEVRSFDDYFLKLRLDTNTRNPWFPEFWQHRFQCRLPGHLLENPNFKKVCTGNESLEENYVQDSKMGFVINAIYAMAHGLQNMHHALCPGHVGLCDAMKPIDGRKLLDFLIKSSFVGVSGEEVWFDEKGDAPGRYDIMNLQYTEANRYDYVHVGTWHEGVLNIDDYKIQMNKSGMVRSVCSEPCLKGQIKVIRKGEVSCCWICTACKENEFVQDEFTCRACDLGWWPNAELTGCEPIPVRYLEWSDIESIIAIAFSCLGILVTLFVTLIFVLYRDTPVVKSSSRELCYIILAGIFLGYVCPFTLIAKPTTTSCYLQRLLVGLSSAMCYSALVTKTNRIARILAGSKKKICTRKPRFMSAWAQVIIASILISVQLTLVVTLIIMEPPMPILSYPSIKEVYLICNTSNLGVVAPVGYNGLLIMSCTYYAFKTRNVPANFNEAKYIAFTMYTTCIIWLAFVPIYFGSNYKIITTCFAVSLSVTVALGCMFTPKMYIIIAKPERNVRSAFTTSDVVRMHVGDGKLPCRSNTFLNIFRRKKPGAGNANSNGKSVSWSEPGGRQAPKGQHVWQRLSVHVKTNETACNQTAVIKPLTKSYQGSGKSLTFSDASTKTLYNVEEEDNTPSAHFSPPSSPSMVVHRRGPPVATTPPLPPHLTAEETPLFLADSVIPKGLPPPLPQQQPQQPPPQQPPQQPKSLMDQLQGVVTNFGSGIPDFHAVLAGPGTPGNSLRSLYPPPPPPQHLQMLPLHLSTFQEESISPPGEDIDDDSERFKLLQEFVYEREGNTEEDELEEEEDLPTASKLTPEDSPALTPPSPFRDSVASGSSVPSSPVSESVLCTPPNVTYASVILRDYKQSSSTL

[10] = target: Metabotropic glutamate receptor 5 (Rattus norvegicus) (UniProt P31424); experiment: Reversal of antagonist activity at Sprague-Dawley rat astrocyte mGluR5 in presence of L-quisqualate mGluR5 agonist at 10 uM by FLIPR assay; type: functional
[11] = target: T3, Metabotropic glutamate receptor 5; experiment: Reversal of antagonist activity at human mGluR5 expressed in CHO cells in presence of L-glutamate mGluR5 agonist at 10 uM by FLIPR assay; type: functional, cell-based

Chain of Metabotropic glutamate receptor 5 (Rattus norvegicus) (P31424 21-1203 limits assumed): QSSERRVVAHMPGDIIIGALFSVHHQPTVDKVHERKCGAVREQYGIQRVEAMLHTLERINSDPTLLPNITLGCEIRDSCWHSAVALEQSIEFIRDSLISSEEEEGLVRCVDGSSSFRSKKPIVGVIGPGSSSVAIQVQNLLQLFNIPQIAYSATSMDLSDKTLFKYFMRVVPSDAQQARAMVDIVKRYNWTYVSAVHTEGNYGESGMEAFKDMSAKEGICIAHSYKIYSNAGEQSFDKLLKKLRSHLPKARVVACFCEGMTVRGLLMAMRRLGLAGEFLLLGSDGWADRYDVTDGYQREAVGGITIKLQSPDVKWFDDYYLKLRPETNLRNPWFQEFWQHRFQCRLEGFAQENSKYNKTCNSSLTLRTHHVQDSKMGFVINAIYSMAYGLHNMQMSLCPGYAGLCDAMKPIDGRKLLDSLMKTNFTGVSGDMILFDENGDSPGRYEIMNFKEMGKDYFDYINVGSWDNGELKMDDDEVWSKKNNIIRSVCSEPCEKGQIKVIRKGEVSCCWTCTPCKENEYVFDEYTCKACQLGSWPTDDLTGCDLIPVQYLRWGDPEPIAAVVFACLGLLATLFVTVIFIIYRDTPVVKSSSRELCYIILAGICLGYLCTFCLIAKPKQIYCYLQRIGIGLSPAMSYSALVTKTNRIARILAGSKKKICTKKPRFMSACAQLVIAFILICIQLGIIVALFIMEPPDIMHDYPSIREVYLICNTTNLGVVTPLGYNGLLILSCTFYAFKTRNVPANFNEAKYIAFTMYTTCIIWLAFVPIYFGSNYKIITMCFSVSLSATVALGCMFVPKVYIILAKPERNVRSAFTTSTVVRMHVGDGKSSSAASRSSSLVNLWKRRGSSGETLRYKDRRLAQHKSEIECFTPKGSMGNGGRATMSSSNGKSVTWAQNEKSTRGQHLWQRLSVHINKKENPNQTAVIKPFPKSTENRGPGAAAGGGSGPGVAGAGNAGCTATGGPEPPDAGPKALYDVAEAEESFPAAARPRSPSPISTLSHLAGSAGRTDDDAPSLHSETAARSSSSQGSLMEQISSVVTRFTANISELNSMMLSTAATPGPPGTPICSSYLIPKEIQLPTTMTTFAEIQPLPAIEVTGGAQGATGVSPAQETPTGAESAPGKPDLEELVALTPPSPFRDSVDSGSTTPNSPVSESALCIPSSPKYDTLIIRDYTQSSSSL
T1 sequence (P23385 whole entry): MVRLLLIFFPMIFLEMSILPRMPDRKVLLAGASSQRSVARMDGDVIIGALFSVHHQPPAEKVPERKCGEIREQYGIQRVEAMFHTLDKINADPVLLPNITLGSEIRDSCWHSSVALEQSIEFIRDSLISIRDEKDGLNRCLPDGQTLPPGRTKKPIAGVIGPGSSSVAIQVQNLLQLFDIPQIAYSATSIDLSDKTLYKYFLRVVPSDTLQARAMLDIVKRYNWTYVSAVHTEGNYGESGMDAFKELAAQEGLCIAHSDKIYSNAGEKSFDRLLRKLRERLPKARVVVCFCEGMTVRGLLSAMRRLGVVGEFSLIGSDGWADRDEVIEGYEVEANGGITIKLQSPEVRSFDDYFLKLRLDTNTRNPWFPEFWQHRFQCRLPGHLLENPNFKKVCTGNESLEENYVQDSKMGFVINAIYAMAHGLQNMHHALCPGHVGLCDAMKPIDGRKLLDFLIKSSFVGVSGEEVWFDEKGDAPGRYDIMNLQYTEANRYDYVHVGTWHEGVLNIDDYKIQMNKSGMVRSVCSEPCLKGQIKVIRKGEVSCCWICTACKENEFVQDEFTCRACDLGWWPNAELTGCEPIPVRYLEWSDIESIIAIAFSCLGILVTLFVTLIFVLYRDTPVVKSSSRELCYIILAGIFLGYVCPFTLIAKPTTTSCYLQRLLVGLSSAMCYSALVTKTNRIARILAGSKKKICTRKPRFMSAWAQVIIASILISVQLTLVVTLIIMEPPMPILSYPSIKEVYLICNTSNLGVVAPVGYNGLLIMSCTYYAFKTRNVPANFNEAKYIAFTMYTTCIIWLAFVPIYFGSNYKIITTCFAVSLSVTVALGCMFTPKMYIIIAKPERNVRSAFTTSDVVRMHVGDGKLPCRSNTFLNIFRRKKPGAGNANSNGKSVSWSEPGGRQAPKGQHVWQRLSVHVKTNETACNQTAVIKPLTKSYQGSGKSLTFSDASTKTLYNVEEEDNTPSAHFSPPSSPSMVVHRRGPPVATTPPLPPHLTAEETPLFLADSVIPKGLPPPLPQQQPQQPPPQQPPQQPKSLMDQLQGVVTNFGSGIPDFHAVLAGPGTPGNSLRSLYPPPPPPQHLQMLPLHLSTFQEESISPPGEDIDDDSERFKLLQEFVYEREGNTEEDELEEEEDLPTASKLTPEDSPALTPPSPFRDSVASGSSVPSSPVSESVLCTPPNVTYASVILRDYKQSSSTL

Structure (SMILES) | Activity [2] | IC50 [3] | IC50 [4] | further results
CC1(C)CC(=O)c2cc([N+](=O)[O-])c(NC3CC=C(c4ccc(F)cc4)CC3)nc2C1 (stereo not given) | inactive | – | – | IC50 [1]: 12 µM
N#Cc1cc2c(nc1SCc1ccccc1)CCCC2=O | inactive | – | 30000 nM | –
CC1(C)CC(=O)c2cc(C#N)c(SCc3ccccc3)nc2C1 | – | 57 µM | 4800 nM | –
CCCCNc1nc2c(cc1C#N)C(=O)CC(C)(C)C2 | inactive | – | 1700 nM | –
CC1(C)CC(=O)c2ccc(OCc3ccccc3)nc2C1 | – | 12 µM | 21000 nM | –
OC1CCCc2nc(C#Cc3ccccc3)ccc21 (stereo not given) | – | – | – | EC50 [5]: 1130 nM; Ki [3]: 7600 nM; Activity [6]: 2.2; EC50 [7]: 490 nM; Activity [8]: 2
CN(Cc1ccccc1)c1nc2c(cc1C#N)C(=O)CC(C)(C)C2 | inactive | – | 5300 nM | –
CC1(C)CC(=O)c2cc(C#N)c(NCc3ccccc3)nc2C1 | inactive | – | 2500 nM | –
O=C1CCCc2nc(OCc3ccccc3)ccc21 | – | 1.9 µM | 25000 nM | –
CC1(C)CC(=O)c2cc(C#N)c(N3CCN(c4ccccc4)CC3)nc2C1 | inactive | – | 130 nM | –
CC1(C)CC(=O)c2cc(C#N)c(N3CC=C(c4ccc(F)cc4)CC3)nc2C1 | inactive | – | 110 nM | –
CC1(C)CC(=O)c2cc(Br)c(N3CCN(c4ccc(F)cc4)CC3)nc2C1 | – | 37 µM | ≤ 1000 nM | –
COc1ccc(N2CCN(c3nc4c(cc3C#N)C(=O)CC(C)(C)C4)CC2)cc1 | inactive | – | 7600 nM | –
CC1(C)CC(=O)c2cc(C#N)c(NC3Cc4ccccc4C3)nc2C1 | inactive | – | 1900 nM | –
O=C1CCCc2nc(N3CCN(c4ccccc4)CC3)ccc21 | inactive | – | 10400 nM | –
CCCCCCNc1nc2c(cc1C#N)C(=O)CC(C)(C)C2 | inactive | – | 2600 nM | –
O[C@H]1CCCc2nc(C#Cc3ccccc3)ccc21 | – | – | – | EC50 [5]: 1080 nM; Ki [3]: 9280 nM; Activity [6]: 2; EC50 [7]: 250 nM; Activity [8]: 2.5

Structure (SMILES) | Activity [2] | IC50 [3] | IC50 [4] | further results
O[C@@H]1CCCc2nc(C#Cc3ccccc3)ccc21 | – | – | – | EC50 [5]: 980 nM; Ki [3]: 4710 nM; Activity [6]: 3.1; EC50 [7]: 180 nM; Activity [8]: 2.5
O=C(NC12CC3CC(CC(C3)C1)C2)c1cnc2ccccc2c1 | – | – | 52 nM | –
CCCNc1nc2c(cc1C#N)C(=O)CC(C)(C)C2 | inactive | – | 2300 nM | –
CC1(C)CC(=O)c2cc(N3CCOCC3)c(N3CC=C(c4ccc(F)cc4)CC3)nc2C1 | inactive | – | – | IC50 [1]: 15 µM
CC1(C)CC(=O)c2ccc(C#Cc3ccccn3)nc2C1 | – | 2.6 µM | – | Ki [3]: 210 nM
CC1(C)CCc2nc(C#Cc3ccccc3)ccc2C1=O | – | 0.023 µM | – | Ki [3]: 51 nM
CC1(C)CC(=O)c2cc(Cl)c(NC3CCCC3)nc2C1 | – | – | – | IC50 [1]: 7.9 µM
O=C1CCCc2nc(C#Cc3ccccc3)ccc21 | – | – | – | Activity [10]: Active; Ki [3]: 800 nM; Activity [6]: 2; Activity [11]: Active; EC50 [7]: 34 nM; Activity [8]: 3.2
CCc1nc(C#N)c(N2CCc3ccccc3CC2)nc1C | – | – | 6 nM | –
CC1(C)CC(=O)c2ccc(NCc3ccccc3)nc2C1 | – | 8.1 µM | 45000 nM | –
CN(Cc1ccccc1)c1nc2c(cc1C#N)C(=O)CCC2 | – | 80 µM | 25000 nM | –
COC(=O)c1ccc(C#Cc2ccccc2)nc1 | – | 4.6 µM | – | Ki [3]: 1400 nM
C(#Cc1ccc2c(n1)CCCC2)c1ccccc1 | – | 0.51 µM | – | Ki [3]: 1500 nM
CC1(C)CC(=O)c2cc(C#N)c(N3CCN(c4ccc(F)cc4)CC3)nc2C1 | inactive | – | 160 nM | –
CC1(C)CC(=O)c2cc(C#N)c(N3CC=C(c4ccccc4)CC3)nc2C1 | inactive | – | < 1000 nM | –
CC1(C)CC(=O)c2cc(C#N)c(N3CCc4ccccc4C3)nc2C1 | inactive | – | 1500 nM | –
COC1CCCc2nc(C#Cc3ccccc3)ccc21 (stereo not given) | – | 0.08 µM | – | Ki [3]: 139 nM

Second part, led by results:

Activity [2] | IC50 [3] | IC50 [4] | Structure (SMILES) | further results
inactive | – | – | CC1(C)CC(=O)c2cc(-c3nn[nH]n3)c(NC3CCCC3)nc2C1 | IC50 [1]: 13 µM
– | 58 µM | – | CN(C)C(=O)c1cc2c(nc1NC1CCCC1)CC(C)(C)CC2=O | IC50 [1]: 21 µM
inactive | – | – | CC1(C)CC(=O)c2cc(C#N)c(NC34CC5CC(CC(C5)C3)C4)nc2C1 | –
inactive | – | 3000 nM | N#Cc1cc2c(nc1NC1CCCCC1)CCCC2=O | –
– | 29 µM | – | CC1(C)CC(=O)c2cc(Br)c(NC3CCCC3)nc2C1 | Activity [9]: inactive
– | – | 7000 nM | O=C(NC12CC3CC(CC(C3)C1)C2)c1cnccn1 | –
inactive | – | – | CC1(C)CC(=O)c2cc(C(=O)O)c(NC3CCCC3)nc2C1 | IC50 [1]: 23 µM
inactive | – | 4000 nM | CC1(C)CC(=O)c2cc(C#N)c(NC3CCCCC3)nc2C1 | –
– | – | 440 nM | O=C(NC12CC3CC(CC(C3)C1)C2)c1ccc2ccccc2n1 | –
– | – | 5 nM | O=C(NC12CC3CC(CC(C3)C1)C2)c1cnc2ccccc2n1 | –
– | 49 µM | 78 nM | CC1(C)CC(=O)c2cc(C#N)c(NC3CCCC3)nc2C1 | –
– | 60 µM | – | O=C1CCCc2nc(C#Cc3ccccn3)ccc21 | Ki [3]: 2360 nM
inactive | – | – | CC1(C)CC(=O)c2cc(-c3cncnc3)c(NC3CCCC3)nc2C1 | Activity [9]: inactive

Reference: ChEMBL document CHEMBL1140723, “Positive and negative modulation of group I metabotropic glutamate receptors” (J Med Chem, 2008)
